Measurements reported in ChEMBL document CHEMBL1152560, “Substituted 2-arylbenzothiazoles as kinase inhibitors: hit-to-lead optimization” (Bioorg Med Chem, 2009).

Tests used:
[1] = target: Platelet-derived growth factor receptor beta (Homo sapiens, UniProt P09619); experiment: Inhibition of PDGFRbeta by microplate scintillation counting
Summary of the method: (§1)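 Substrates: tetra(LRRWSLG) for Aurora A/B; poly(Ala,Glu,Lys,Tyr)6:2:5:1 for PDGFRβ; poly(Glu,Tyr)4:1 for TIE2 and VEGFR2. Stopped with 2% H3PO4.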

Aurora kinase A = target: T1, Aurora kinase A (Homo sapiens, UniProt O14965); experiment: Inhibition of Aurora-A by microplate scintillation counting; summary of the method: as §1
T1 sequence (O14965 whole entry): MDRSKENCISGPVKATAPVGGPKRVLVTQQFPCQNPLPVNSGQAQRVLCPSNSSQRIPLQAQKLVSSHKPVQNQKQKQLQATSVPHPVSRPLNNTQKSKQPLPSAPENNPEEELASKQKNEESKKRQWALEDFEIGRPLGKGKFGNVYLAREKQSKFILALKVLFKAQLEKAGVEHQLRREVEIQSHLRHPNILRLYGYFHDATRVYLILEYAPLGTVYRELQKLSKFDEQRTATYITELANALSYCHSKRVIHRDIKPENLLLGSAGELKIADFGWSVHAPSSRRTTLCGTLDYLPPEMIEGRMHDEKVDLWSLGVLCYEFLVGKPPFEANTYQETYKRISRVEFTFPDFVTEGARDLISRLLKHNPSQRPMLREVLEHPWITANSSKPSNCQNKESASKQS

Angiopoietin-1 receptor [2] = target: T2, Angiopoietin-1 receptor (Homo sapiens, UniProt Q02763); experiment: Inhibition of TIE2 in human HCT116 cells by cellular phosphorylation assay; type: cell-based, HCT-116
T2 sequence (Q02763 whole entry): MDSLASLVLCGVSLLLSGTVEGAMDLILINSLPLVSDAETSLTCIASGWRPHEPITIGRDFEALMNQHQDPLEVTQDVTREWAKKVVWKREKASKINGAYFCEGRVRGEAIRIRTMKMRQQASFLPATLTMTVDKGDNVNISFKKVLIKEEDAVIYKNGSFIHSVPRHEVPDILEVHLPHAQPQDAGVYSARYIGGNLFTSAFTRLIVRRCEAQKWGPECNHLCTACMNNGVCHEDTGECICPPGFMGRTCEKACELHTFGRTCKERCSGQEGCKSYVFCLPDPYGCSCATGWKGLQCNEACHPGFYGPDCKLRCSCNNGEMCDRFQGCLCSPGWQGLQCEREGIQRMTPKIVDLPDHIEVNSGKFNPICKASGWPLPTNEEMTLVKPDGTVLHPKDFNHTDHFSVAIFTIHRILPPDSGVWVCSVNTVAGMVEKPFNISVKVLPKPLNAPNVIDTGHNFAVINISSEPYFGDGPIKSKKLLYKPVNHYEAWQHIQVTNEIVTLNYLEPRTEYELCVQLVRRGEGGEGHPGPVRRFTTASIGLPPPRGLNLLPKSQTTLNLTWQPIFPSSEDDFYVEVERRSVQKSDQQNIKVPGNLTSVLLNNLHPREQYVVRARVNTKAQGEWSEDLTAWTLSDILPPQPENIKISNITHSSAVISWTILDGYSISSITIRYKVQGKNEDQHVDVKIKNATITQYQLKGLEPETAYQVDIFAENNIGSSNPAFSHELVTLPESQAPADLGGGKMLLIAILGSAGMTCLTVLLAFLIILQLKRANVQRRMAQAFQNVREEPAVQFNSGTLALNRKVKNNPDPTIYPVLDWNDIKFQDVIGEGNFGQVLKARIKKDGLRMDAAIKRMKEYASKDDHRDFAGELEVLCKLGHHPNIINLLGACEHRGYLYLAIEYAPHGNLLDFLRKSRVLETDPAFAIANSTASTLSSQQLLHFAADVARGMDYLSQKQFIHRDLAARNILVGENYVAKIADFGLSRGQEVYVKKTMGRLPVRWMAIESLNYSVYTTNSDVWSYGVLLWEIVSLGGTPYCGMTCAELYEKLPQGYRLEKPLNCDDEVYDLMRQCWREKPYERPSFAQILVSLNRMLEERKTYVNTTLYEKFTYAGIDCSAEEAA
Summary of the method: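 TIE2 autophosphorylation in cells expressing the receptor. Compound was applied, cells were stimulated, then lysed with phosphoprotein levels preserved. Phosphorylation was quantified by sandwich ELISA with a receptor-specific capture antibody and anti-phosphotyrosine antibody, relative to the stimulated high control.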

[3] = target: T3, Epidermal growth factor receptor (Homo sapiens, UniProt P00533); experiment: Inhibition of wild type EGF-R by microplate scintillation counting
T3 sequence (P00533 whole entry): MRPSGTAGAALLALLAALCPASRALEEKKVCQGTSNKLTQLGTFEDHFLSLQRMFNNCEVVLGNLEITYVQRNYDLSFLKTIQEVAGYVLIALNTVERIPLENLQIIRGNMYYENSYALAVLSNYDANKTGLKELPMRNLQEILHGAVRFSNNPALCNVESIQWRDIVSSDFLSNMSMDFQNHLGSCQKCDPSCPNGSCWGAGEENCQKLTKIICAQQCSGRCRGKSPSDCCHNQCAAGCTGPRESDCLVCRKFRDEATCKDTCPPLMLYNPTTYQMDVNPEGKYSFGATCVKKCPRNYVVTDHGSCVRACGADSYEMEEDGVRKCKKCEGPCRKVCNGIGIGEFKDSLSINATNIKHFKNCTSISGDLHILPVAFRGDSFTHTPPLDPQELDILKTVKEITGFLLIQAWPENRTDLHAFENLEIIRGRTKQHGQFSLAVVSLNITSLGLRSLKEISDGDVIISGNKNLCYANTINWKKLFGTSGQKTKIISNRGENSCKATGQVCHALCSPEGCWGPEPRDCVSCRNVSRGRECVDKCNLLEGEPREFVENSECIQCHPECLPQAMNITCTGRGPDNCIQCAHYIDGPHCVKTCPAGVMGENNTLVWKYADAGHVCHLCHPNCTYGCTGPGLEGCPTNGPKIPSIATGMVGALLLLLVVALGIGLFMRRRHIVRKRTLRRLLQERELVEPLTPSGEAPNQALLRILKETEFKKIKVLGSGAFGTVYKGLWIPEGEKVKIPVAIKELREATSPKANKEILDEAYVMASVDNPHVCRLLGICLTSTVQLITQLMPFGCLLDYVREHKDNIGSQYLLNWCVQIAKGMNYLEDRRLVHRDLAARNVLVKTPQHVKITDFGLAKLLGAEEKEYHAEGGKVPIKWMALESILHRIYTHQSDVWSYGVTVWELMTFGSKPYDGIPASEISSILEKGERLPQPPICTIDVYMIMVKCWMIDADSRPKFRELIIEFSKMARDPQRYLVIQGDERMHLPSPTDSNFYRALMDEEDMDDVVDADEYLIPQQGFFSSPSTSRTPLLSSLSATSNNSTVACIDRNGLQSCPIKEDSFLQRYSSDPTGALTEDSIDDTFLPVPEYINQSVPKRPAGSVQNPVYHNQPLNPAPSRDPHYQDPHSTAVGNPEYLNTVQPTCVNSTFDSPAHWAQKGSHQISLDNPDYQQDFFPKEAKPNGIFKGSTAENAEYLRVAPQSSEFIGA

[4] = target: Vascular endothelial growth factor receptor 3 (Homo sapiens, UniProt P35916); experiment: Inhibition of VEGFR3 by microplate scintillation counting
Vascular endothelial growth factor receptor 3, sequence (P35916 whole entry): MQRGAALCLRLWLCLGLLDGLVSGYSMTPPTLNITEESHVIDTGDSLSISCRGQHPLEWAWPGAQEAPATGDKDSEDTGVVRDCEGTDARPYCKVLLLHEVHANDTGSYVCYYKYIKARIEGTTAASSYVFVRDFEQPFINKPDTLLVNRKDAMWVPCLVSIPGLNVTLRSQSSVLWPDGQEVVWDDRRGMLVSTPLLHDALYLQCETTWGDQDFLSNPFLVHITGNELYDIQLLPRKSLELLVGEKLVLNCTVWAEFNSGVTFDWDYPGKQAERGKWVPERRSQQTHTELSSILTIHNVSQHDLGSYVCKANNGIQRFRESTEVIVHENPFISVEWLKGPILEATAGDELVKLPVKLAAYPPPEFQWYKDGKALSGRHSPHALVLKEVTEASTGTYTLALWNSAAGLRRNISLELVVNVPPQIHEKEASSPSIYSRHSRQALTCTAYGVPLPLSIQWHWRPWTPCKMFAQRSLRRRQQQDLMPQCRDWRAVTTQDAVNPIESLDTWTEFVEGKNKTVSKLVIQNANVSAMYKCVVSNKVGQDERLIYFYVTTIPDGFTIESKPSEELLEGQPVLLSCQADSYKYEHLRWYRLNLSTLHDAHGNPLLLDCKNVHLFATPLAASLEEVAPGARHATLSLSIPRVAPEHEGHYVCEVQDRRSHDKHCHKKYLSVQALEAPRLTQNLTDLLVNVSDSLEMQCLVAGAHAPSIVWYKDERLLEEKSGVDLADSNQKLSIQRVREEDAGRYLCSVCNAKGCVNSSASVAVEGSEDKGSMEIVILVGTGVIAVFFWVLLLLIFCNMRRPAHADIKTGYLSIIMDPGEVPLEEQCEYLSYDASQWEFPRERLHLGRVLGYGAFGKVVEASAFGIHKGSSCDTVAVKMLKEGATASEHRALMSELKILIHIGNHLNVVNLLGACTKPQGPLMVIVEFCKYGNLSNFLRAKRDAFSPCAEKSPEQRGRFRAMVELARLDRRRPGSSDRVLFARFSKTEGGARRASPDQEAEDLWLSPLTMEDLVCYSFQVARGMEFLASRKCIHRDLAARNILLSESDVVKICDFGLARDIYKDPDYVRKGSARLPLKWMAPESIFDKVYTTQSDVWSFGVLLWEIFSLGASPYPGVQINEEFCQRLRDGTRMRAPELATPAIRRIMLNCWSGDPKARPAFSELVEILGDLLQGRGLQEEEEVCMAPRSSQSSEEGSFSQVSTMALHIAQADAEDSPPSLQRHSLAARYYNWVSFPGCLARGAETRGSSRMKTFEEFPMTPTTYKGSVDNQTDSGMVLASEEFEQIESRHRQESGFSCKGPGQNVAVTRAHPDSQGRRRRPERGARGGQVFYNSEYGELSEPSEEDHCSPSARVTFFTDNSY
Summary of the method: (§2)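 Radiometric FlashPlate assay using recombinant kinase (10–200 ng/well) with poly(Glu,Tyr)4:1 substrate. Buffer: 60 mM HEPES-NaOH pH 7.5, 3 mM MgCl2, 3 mM MnCl2, 3 µM orthovanadate, 1.2 mM DTT, PEG 20000, 1 µM [γ-33P]-ATP. Run 80 min at 30 °C, stopped with H3PO4, and 33P incorporation counted.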

[5] = target: Vascular endothelial growth factor receptor 2 (Homo sapiens, UniProt P35968); experiment: Inhibition of VEGFR2 by microplate scintillation counting
[6] = target: T3, Epidermal growth factor receptor; experiment: Inhibition of EGFR in human HCT116 cells by cellular phosphorylation assay
Angiopoietin-1 receptor [7] = target: T2, Angiopoietin-1 receptor; experiment: Inhibition of TIE2 by microplate scintillation counting
Aurora kinase B = Aurora kinase B (Homo sapiens, UniProt Q96GD4); experiment: Inhibition of Aurora-B by microplate scintillation counting; summary of the method: as §1
Aurora kinase B, sequence (Q96GD4 whole entry): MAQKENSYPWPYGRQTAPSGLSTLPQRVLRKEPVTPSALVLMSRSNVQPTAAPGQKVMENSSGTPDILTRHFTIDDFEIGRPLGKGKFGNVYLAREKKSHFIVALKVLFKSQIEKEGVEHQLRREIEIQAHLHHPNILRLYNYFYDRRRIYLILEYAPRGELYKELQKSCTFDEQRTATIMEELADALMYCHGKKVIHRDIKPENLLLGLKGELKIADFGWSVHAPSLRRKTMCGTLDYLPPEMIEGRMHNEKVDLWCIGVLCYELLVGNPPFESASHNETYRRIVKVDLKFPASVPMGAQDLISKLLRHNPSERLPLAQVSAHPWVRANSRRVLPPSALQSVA

[8] = target: Receptor tyrosine-protein kinase erbB-2 (Homo sapiens, UniProt P04626); experiment: Inhibition of ERBB2 by microplate scintillation counting; summary of the method: as §2

## COc1cc2c(Nc3ccc(-c4nc5ccccc5s4)cc3F)ncnc2cc1OCCCN1CCN(C)CC1
[1]
  IC50: 4400 nM
Aurora kinase A
  IC50: 26 nM
Angiopoietin-1 receptor [2]
  EC50: 2100 nM
[3]
  IC50: 805 nM
[4]
  IC50: 350 nM
[5]
  IC50: 62 nM
[6]
  EC50: > 10000 nM
Angiopoietin-1 receptor [7]
  IC50: 29 nM
Aurora kinase B
  IC50: 28 nM
[8]
  IC50: 2400 nM
